Assay results from ChEMBL document CHEMBL1130289, “Polyanion inhibitors of human immunodeficiency virus and other viruses. 5. Telomerized anionic surfactants derived from amino acids” (J Med Chem, 1997).

Columns and labels:
Semliki Forest virus = experiment: Concentration required to inhibit forest induced cytopathicity in Vero cells by 50%; assay type: functional, organism-based
Procedure, shortened: (§1)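 Virus was added to the cell monolayers in the presence of compound. Incubation continued until the viral cytopathic effect was scored. IC50 is the concentration that reduced virus-induced cytopathicity by 50%.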

E6SM = experiment: Minimum cytotoxic concentration required to cause a microscopically detectable alteration of normal cell morphology in E6SM cells; assay type: functional, Homo sapiens
Procedure, shortened: (§2)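 Uninfected E6SM, HeLa or Vero cells were exposed to compound and examined by microscopy. MCC is the lowest concentration causing a detectable alteration of normal cell morphology.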

[1] = tested on: Human immunodeficiency virus 1; experiment: Concentration required to inhibit HIV-1 induced cytopathicity in MT-4 cells by 50%; assay type: functional, organism-based; conditions: Human immunodeficiency virus 1, MT4
Procedure, shortened: (§3)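 MT-4 cells were infected with HIV-1 (strain HTLV-IIIB/LAI) or HIV-2 (strain LAV-2 ROD) and exposed to compound. IC50 is the concentration that inhibited HIV-induced cytopathicity by 50%. Values are means of two separate experiments.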

CEM-4 = experiment: Cytotoxic concentration required to reduce the viability of uninfected cells by 50% after 5 days of incubation in the presence on CEM-4 cells.; assay type: functional; conditions: Homo sapiens, CEM-4, 120 h
Procedure, shortened: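 Uninfected CEM-4 cells were incubated with compound for 5 days. CC50 is the concentration that reduced viability by 50%. Values average at least two separate experiments.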

Human betaherpesvirus 5 [2] = experiment: Concentration required to inhibit HCMV(AD169) induced cytopathicity in HEL cells by 50%; assay type: functional, organism-based; conditions: Human betaherpesvirus 5, HEL; procedure, shortened: as §1
[3] = tested on: Human immunodeficiency virus 2; experiment: Concentration required to inhibit by 50% syncytium formation between MOLT-4 cells and HIV-2 (ROD) infected HUT-78 cells; assay type: functional, organism-based; conditions: Human immunodeficiency virus 2, MOLT-4
Procedure, shortened: (§4)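 Uninfected MOLT-4 cells were co-cultured with HUT-78 cells chronically infected with HIV-1 (IIIB) or HIV-2 (ROD), in the presence of compound. The end point was syncytium formation, and IC50 is the concentration giving 50% inhibition. Values are means of two separate experiments.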

Junin virus = experiment: Concentration required to inhibit Junin induced cytopathicity in Vero cells by 50%; assay type: functional, organism-based; conditions: Mammarenavirus juninense
[4] = tested on: Human immunodeficiency virus 1; experiment: Concentration required to inhibit by 50% syncytium formation between MOLT-4 cells and HIV-1(IIIB); assay type: functional, organism-based; conditions: Human immunodeficiency virus 1, MOLT-4; procedure, shortened: as §4
[5] = tested on: Mammalian orthoreovirus 1; experiment: Concentration required to inhibit reovirus-1 induced cytopathicity in Vero cells by 50%; assay type: functional, organism-based; conditions: Mammalian orthoreovirus 1, Vero; procedure, shortened: as §1
Human alphaherpesvirus 2 = experiment: Concentration required to inhibit HSV-2(G) induced cytopathicity in E6SM cells by 50%; conditions: Human alphaherpesvirus 2, E6SM
Poliovirus 1 = experiment: Concentration required to inhibit Polio-1 induced cytopathicity in HeLa cells by 50%; assay type: functional, organism-based; conditions: Enterovirus C
Human betaherpesvirus 5 [6] = experiment: Concentration required to inhibit HCMV(Davis) induced cytopathicity in HEL cells by 50%; assay type: functional, organism-based; conditions: Human betaherpesvirus 5, HEL; procedure, shortened: as §1
Vero = experiment: Minimum cytotoxic concentration required to cause a microscopically detectable alteration of normal cell morphology in Vero cells; assay type: functional, Chlorocebus sabaeus; procedure, shortened: as §2
Vaccinia virus = experiment: Concentration required to inhibit Vaccinia induced cytopathicity in E6SM cells by 50%; assay type: functional, organism-based; conditions: Orthopoxvirus vaccinia
Human alphaherpesvirus 1 [7] = experiment: Concentration required to inhibit HSV-1(KOS) induced cytopathicity in E6SM cells by 50%; conditions: Human alphaherpesvirus 1, E6SM
[8] = tested on: Human immunodeficiency virus 2; experiment: Concentration required to inhibit HIV-2 induced cytopathicity in MT-4 cells by 50%; assay type: functional, organism-based; conditions: Human immunodeficiency virus 2, MT4; procedure, shortened: as §3
Tacaribe virus = experiment: Concentration required to inhibit Tacaribe induced cytopathicity in Vero cells by 50%; assay type: functional, cell-based; conditions: Mammarenavirus tacaribeense
Sindbis virus = experiment: Concentration required to inhibit Sindbis induced cytopathicity in Vero cells by 50%; assay type: functional, organism-based; procedure, shortened: as §1
Coxsackievirus = experiment: Concentration required to inhibit Coxsackie induced cytopathicity in HeLa cells by 50%; assay type: functional, organism-based; procedure, shortened: as §1
Human alphaherpesvirus 1 [9] = experiment: Concentration required to inhibit HSV-1 TK-(B2006) induced cytopathicity in E6SM cells by 50%; conditions: Human alphaherpesvirus 1, E6SM
Human respirovirus 3 = experiment: Concentration required to inhibit parainfluenza-3 induced cytopathicity in Vero cells by 50%; assay type: functional, organism-based; conditions: Human respirovirus 3, Vero; procedure, shortened: as §1
HeLa = experiment: Minimum cytotoxic concentration required to cause a microscopically detectable alteration of normal cell morphology in HeLa cells; assay type: functional, Homo sapiens; procedure, shortened: as §2
[10] = tested on: Human immunodeficiency virus 1; experiment: Inhibitory concentration required to inhibit HIV-induced cytopathicity in CEM-4 cells by 50% based in the MTT assay; Not active; assay type: functional, organism-based
[11] = tested on: Vesicular stomatitis virus; experiment: Concentration required to inhibit vesicular stomatitis induced cytopathicity in E6SM cells by 50%; assay type: functional, organism-based
MT4 = experiment: Concentration required to reduce the viability of mock-infected MT-4 cells by 50%; assay type: functional; conditions: Homo sapiens
Procedure, shortened: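 Mock-infected MT-4 cells were exposed to compound. CC50 is the concentration that reduced cell viability by 50%. Values are means of two separate experiments.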

HEL = experiment: Minimum cytotoxic concentration required to cause a microscopically detectable alteration of normal cell morphology in HEL cells; assay type: functional, Homo sapiens
[12] = tested on: Human immunodeficiency virus 1; experiment: Inhibitory concentration required to inhibit HIV-induced cytopathicity in CEM-4 cells by 50% based in the MTT assay; assay type: functional, organism-based; conditions: Human immunodeficiency virus 1, CEM-4

| Structure (SMILES) | IC50 (Semliki Forest virus) [µg/mL] | MMC (E6SM) [µg/mL] | IC50 [1] [µg/mL] | CC50 (CEM-4) [µg/mL] | IC50 (Human betaherpesvirus 5 [2]) [µg/mL] | IC50 [3] [µg/mL] | IC50 (Junin virus) [µg/mL] | IC50 [4] [µg/mL] | IC50 [5] [µg/mL] | IC50 (Human alphaherpesvirus 2) [µg/mL] | IC50 (Poliovirus 1) [µg/mL] | IC50 (Human betaherpesvirus 5 [6]) [µg/mL] | MMC (Vero) [µg/mL] | IC50 (Vaccinia virus) [µg/mL] | IC50 (Human alphaherpesvirus 1 [7]) [µg/mL] | IC50 [8] [µg/mL] | IC50 (Tacaribe virus) [µg/mL] | IC50 (Sindbis virus) [µg/mL] | IC50 (Coxsackievirus) [µg/mL] | IC50 (Human alphaherpesvirus 1 [9]) [µg/mL] | also measured |
| --- | --- | --- | --- | --- | --- | --- | --- | --- | --- | --- | --- | --- | --- | --- | --- | --- | --- | --- | --- | --- | --- |
| CCCCCCCCCCCCSCCCCCCCCCCCCC(=O)NCCCCCCCCCCC(=O)[O-].[Na+] | > 200 | >200 | 20 | 37 | > 50 | 150 | > 50 | 50 | > 200 | > 200 | > 200 | 35 | >200 | > 200 | > 200 | 47 | > 50 | > 200 | > 200 | > 200 | IC50 (Human respirovirus 3): > 200 µg/mL; MMC (HeLa): >200 µg/mL; IC50 [10]: Not Active; IC50 [11]: > 200 µg/mL; CC50 (MT4): 136 µg/mL; MMC (HEL): >50 µg/mL |
| CCCCCCCCCCCCSCCCCCCCCCCC(=O)N(C)CCCCCCCCCCC(=O)[O-].[Na+] | > 200 | >400 | 28 | > 200 | > 50 | 150 | > 50 | 150 | > 200 | 70 | > 200 | > 50 | >200 | > 200 | > 200 | 70 | > 50 | > 200 | > 200 | > 200 | IC50 (Human respirovirus 3): > 200 µg/mL; MMC (HeLa): >200 µg/mL; IC50 [10]: Not Active; IC50 [11]: > 200 µg/mL; CC50 (MT4): 128 µg/mL; MMC (HEL): >50 µg/mL |
| CCCCCCCCCCCCSCCCCCCCCCCCCCCCCCCCCCCCCCCCCCCCCCCCCCCCCCCCCCCCCCCC(=O)N(CC)CCCCCCCCCCC(=O)NC(CCC(=O)[O-])C(=O)O.[Na+] (stereo not given) | > 10 | 100 | 0.1 | > 300 | 10 | 30 | > 50 | 6 | > 10 | > 40 | > 200 | 5 | >40 | > 40 | 20 | 7 | > 50 | > 10 | > 200 | 40 | IC50 [12]: 1 µg/mL; IC50 (Human respirovirus 3): > 10 µg/mL; MMC (HeLa): >200 µg/mL; IC50 [11]: > 40 µg/mL; CC50 (MT4): > 250 µg/mL; MMC (HEL): >50 µg/mL |
| CCCCCCCCCCCCSCCCCCCCCCCCCCCCCCCCCCCCCCCCCCCCCC(=O)N(CC)CCCCCCCCCCC(=O)[O-].[Na+] | > 200 | 100 | > 16 | 27 | 9 | 50 | 20 | 30 | > 200 | 20 | > 200 | 9 | >200 | > 40 | > 40 | > 29 | > 20 | > 200 | > 200 | > 200 | IC50 [12]: > 11 µg/mL; IC50 (Human respirovirus 3): > 200 µg/mL; MMC (HeLa): >200 µg/mL; IC50 [11]: > 40 µg/mL; CC50 (MT4): 30 µg/mL; MMC (HEL): >50 µg/mL |
| CCCCCCCCCCCCSCCCCC(=O)NCCCCCCCCCCC(=O)NCCC(=O)[O-].[Na+] | > 200 | 400 | 6 | > 300 | 30 | 6 | 50 | 30 | > 200 | 20 | > 200 | 23 | >200 | > 200 | 40 | 27 | 43 | > 200 | > 200 | 70 | IC50 (Human respirovirus 3): > 200 µg/mL; MMC (HeLa): >200 µg/mL; IC50 [10]: Not Active; IC50 [11]: > 200 µg/mL; CC50 (MT4): > 250 µg/mL; MMC (HEL): >50 µg/mL |
